Experimental data published in ChEMBL document CHEMBL1926614, “Substituted thiazoles V. synthesis and antitumor activity of novel thiazolo[2,3-b]quinazoline and pyrido[4,3-d]thiazolo[3,2-a]pyrimidine analogues” (2012).

Assays:
Assay type in all cases: functional
SF-295 = test: Growth inhibition of human SF295 cells at 10 uM after 48 hrs by coulter counting; settings: SF-295, 48 h, read-out: GI
Summary of the method: (§1)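 Single-dose primary screen across the full NCI 60-cell-line panel. Stocks were made in DMSO and diluted in PBS to a final DMSO below 1%. Cultures at 6 × 10⁴ cells/ml were run in duplicate wells alongside PBS/DMSO vehicle controls at 37 °C in humidified 5% CO₂. Data were expressed as percent growth of treated cells.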

[1] = Growth inhibition of human NCI-322M cells at 10 uM after 48 hrs by coulter counting; settings: read-out: GI; summary of the method: as §1
SK-MEL-2 = test: Growth inhibition of human SK-MEL-2 cells at 10 uM after 48 hrs by coulter counting; settings: SK-MEL-2, 48 h, read-out: GI; summary of the method: as §1
A498 = test: Growth inhibition of human A498 cells at 10 uM after 48 hrs by coulter counting; settings: A498, 48 h, read-out: GI; summary of the method: as §1
MDA-MB-435 = test: Growth inhibition of human MDA-MB-435 cells at 10 uM after 48 hrs by coulter counting; settings: MDA-MB-435, 48 h, read-out: GI; summary of the method: as §1
NCI-H522 = test: Growth inhibition of human NCI-H522 cells at 10 uM after 48 hrs by coulter counting; settings: NCI-H522, 48 h, read-out: GI; summary of the method: as §1
786-0 = test: Growth inhibition of human 786-0 cells at 10 uM after 48 hrs by coulter counting; settings: 786-0, 48 h, read-out: GI; summary of the method: as §1
SF-268 = test: Growth inhibition of human SF268 cells at 10 uM after 48 hrs by coulter counting; settings: SF-268, 48 h, read-out: GI; summary of the method: as §1
HL-60(TB) = test: Growth inhibition of human HL-60(TB) cells at 10 uM after 48 hrs by coulter counting; settings: HL-60, 48 h, read-out: GI
Summary of the method: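 Test compound was dissolved in DMSO and diluted in phosphate-buffered saline to a final DMSO level below 1%. Dilutions were plated in duplicate with cell culture at 6 × 10⁴ cells/ml. Vehicle controls held PBS and DMSO at matching dilutions. Incubation was at 37 °C, humidified, under 5% CO₂. Data were reported as percent growth of treated cells.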

EKVX = test: Growth inhibition of human EKVX cells at 10 uM after 48 hrs by coulter counting; settings: read-out: GI; summary of the method: as §1
MOLT-4 = test: Growth inhibition of human MOLT4 cells at 10 uM after 48 hrs by coulter counting; settings: MOLT-4, 48 h, read-out: GI; summary of the method: as §1
UACC-62 = test: Growth inhibition of human UACC62 cells at 10 uM after 48 hrs by coulter counting; settings: UACC-62, 48 h, read-out: GI
Summary of the method: (§2)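 Single-dose screen in the NCI 60 human tumor cell line panel (nine subpanels). Compounds dissolved in DMSO and diluted in phosphate buffered saline, keeping final DMSO below 1%. Added in duplicate wells to cells at 6 × 10⁴ cells/ml. Controls held PBS and DMSO at matching dilutions. Incubated at 37 °C, humidified, 5% CO₂. Reported as percent growth of treated cells.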

KM12 = test: Growth inhibition of human KM12 cells at 10 uM after 48 hrs by coulter counting; settings: KM12, 48 h, read-out: GI; summary of the method: as §1
UO-31 = test: Growth inhibition of human UO31 cells at 10 uM after 48 hrs by coulter counting; settings: UO-31, 48 h, read-out: GI; summary of the method: as §2
A549 = test: Growth inhibition of human A549 cells at 10 uM after 48 hrs by coulter counting; settings: A549, 48 h, read-out: GI; summary of the method: as §1
NCI-H460 = test: Growth inhibition of human NCI-H460 cells at 10 uM after 48 hrs by coulter counting; settings: NCI-H460, 48 h, read-out: GI; summary of the method: as §1
TK-10 = test: Growth inhibition of human TK10 cells at 10 uM after 48 hrs by coulter counting; settings: TK-10, 48 h, read-out: GI; summary of the method: as §2
RPMI-8226 = test: Growth inhibition of human RPMI8226 cells at 10 uM after 48 hrs by coulter counting; settings: RPMI-8226, 48 h, read-out: GI; summary of the method: as §1
K562 = test: Growth inhibition of human K562 cells at 10 uM after 48 hrs by coulter counting; settings: K562, 48 h, read-out: GI; summary of the method: as §1
HOP-62 = test: Growth inhibition of human HOP62 cells at 10 uM after 48 hrs by coulter counting; settings: HOP-62, 48 h, read-out: GI; summary of the method: as §1
U-251 = test: Growth inhibition of human U251 cells at 10 uM after 48 hrs by coulter counting; settings: U-251, 48 h, read-out: GI; summary of the method: as §2
SNB-19 = test: Growth inhibition of human SNB19 cells at 10 uM after 48 hrs by coulter counting; settings: SNB-19, 48 h, read-out: GI; summary of the method: as §1
NCI-H23 = test: Growth inhibition of human NCI-H23 cells at 10 uM after 48 hrs by coulter counting; settings: NCI-H23, 48 h, read-out: GI; summary of the method: as §1
NCI-H226 = test: Growth inhibition of human NCI-H226 cells at 10 uM after 48 hrs by coulter counting; settings: NCI-H226, 48 h, read-out: GI; summary of the method: as §1
SK-MEL-28 = test: Growth inhibition of human SK-MEL-28 cells at 10 uM after 48 hrs by coulter counting; settings: SK-MEL-28, 48 h, read-out: GI; summary of the method: as §1
LOX IMVI = test: Growth inhibition of human LOXIMVI cells at 10 uM after 48 hrs by coulter counting; settings: read-out: GI; summary of the method: as §1
SK-MEL-5 = test: Growth inhibition of human SK-MEL-5 cells at 10 uM after 48 hrs by coulter counting; settings: SK-MEL-5, 48 h, read-out: GI; summary of the method: as §1
CAKI-1 = test: Growth inhibition of human Caki1 cells at 10 uM after 48 hrs by coulter counting; settings: CAKI-1, 48 h, read-out: GI; summary of the method: as §1
T47D = test: Growth inhibition of human T47D cells at 10 uM after 48 hrs by coulter counting; settings: read-out: GI; summary of the method: as §2
DU-145 = test: Growth inhibition of human DU145 cells at 10 uM after 48 hrs by coulter counting; settings: DU-145, 48 h, read-out: GI; summary of the method: as §1
OVCAR-8 = test: Growth inhibition of human OVCAR8 cells at 10 uM after 48 hrs by coulter counting; settings: OVCAR-8, 48 h, read-out: GI; summary of the method: as §1
HCT-15 = test: Growth inhibition of human HCT15 cells at 10 uM after 48 hrs by coulter counting; settings: HCT-15, 48 h, read-out: GI; summary of the method: as §1
CCRF-CEM = test: Growth inhibition of human CCRF-CEM cells at 10 uM after 48 hrs by coulter counting; settings: read-out: GI; summary of the method: as §1
ACHN = test: Growth inhibition of human ACHN cells at 10 uM after 48 hrs by coulter counting; settings: read-out: GI; summary of the method: as §1
M14 = test: Growth inhibition of human M14 cells at 10 uM after 48 hrs by coulter counting; settings: M14, 48 h, read-out: GI; summary of the method: as §1
UACC-257 = test: Growth inhibition of human UACC257 cells at 10 uM after 48 hrs by coulter counting; settings: UACC-257, 48 h, read-out: GI; summary of the method: as §2
HCT-116 = test: Growth inhibition of human HCT116 cells at 10 uM after 48 hrs by coulter counting; settings: HCT-116, 48 h, read-out: GI; summary of the method: as §1
MCF7 = test: Growth inhibition of human MCF7 cells at 10 uM after 48 hrs by coulter counting; settings: MCF7, 48 h, read-out: GI; summary of the method: as §1
SN12C = test: Growth inhibition of human SN12C cells at 10 uM after 48 hrs by coulter counting; settings: read-out: GI; summary of the method: as §1
NCI/ADR-RES = test: Growth inhibition of human NCI/ADR-RES cells at 10 uM after 48 hrs by coulter counting; settings: read-out: GI; summary of the method: as §1
BT-549 = test: Growth inhibition of human BT549 cells at 10 uM after 48 hrs by coulter counting; settings: BT-549, 48 h, read-out: GI; summary of the method: as §1
SNB-75 = test: Growth inhibition of human SNB75 cells at 10 uM after 48 hrs by coulter counting; settings: SNB-75, 48 h, read-out: GI; summary of the method: as §1
HT-29 = test: Growth inhibition of human HT-29 cells at 10 uM after 48 hrs by coulter counting; settings: HT-29, 48 h, read-out: GI; summary of the method: as §1

Measured: inhibition of growth at 10 µM

CCN1CC2=C(N=C3SC=C(C)N3C2c2ccc(OC)cc2)/C(=C/c2ccc(OC)cc2)C1 (stereo not drawn)
12.5%: SNB-75
35.5%: UO-31
> 10%: all other assays above
